The DC50 is the midpoint of the concentration-degradation curve. Read a low DC50 as a more potent degrader. As a reminder, the CC50 is the concentration at which the toxic effect on the cells reaches its halfway point. The low end stands for greater toxicity to the cells, the high end for lower toxicity to the cells.

Calls of active or inactive are those of the source. The rule behind the calls is not given here.

Series [1] deals with T1, Protein cereblon/Bromodomain-containing protein 4 (Homo sapiens, UniProt O60885+Q96SW2). Kind of series: Induction of CRBN-mediated BRD4 degradation in human 22RV1 cells measured after 24 hrs by immunoblotting analysis. The class given is cell-based. For orientation: A western blot detects proteins with antibodies after separation by electrophoresis.
Series [2] has as its system NCI-H929. Kind of series: Antiproliferative activity against human NCI-H929 cells after 72 hrs by WST-1 assay. The class given is functional. The settings on record: NCI-H929, 72 h. Put shortly:
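NCI-H929 myeloma cells (RPMI-1640, 10% FBS, 0.05 mM 2-mercaptoethanol) seeded at 30% confluency and dosed the next day. After 72 h, WST-1 reagent added and absorbance at 450 nm read. IC50 from nonlinear log(inhibitor) versus response fit.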

The test system of series [3] is TMD8. Put plainly: Antitumor activity against human TMD8 cells xenografted in CB-17/IcrCri SCID mouse assessed as tumor growth inhibition at 50 mg/kg, ip qd for 14 days measured during compound dosing. The class given is functional, organism-based. Put shortly: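 Female CB-17/IcrCri-scid mice carried subcutaneous TMD8 tumours in the right flank. Dosing began at about 150 mm3 mean tumour volume: 50 mg/kg i.p. once daily for 14 days in 20% PEG 400 / 3% Tween 80 in PBS, with DMSO as control. Calipers twice weekly; volume = length x width² x 0.5. Mean ± SE, n = 6.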
A general note: Xenograft models place foreign cells or tissue in a host animal.

Series [4] is described as follows: Toxicity in CB-17/IcrCri SCID mouse xenografted with human TMD8 cells assessed as change in body weight at 50 mg/kg, ip qd for 14 days measured twice weekly during compound dosing. The class given is organism-based. The settings on record: in vivo, 336 h.
The nature of series [5]: Toxicity in CB-17/IcrCri SCID mouse xenografted with human TMD8 cells assessed as adverse effect at 50 mg/kg, ip qd for 14 days. The class given is organism-based. To be noted: in vivo, 336 h. In a few lines:
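TMD8 subcutaneous xenografts in female CB-17/IcrCri-scid mice dosed i.p. at 50 mg/kg daily for 14 days in 20% PEG 400 / 3% Tween 80 in PBS, starting at about 150 mm3 tumours. Animals observed daily for signs of morbidity or mortality.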

The subject of series [6] is CWR22R. Kind of series: Antiproliferative activity against human 22Rv1 cells after 72 hrs by CelTiter-Glo reagent-based luminescence assay. To be noted: 22Rv1, 72 h. The class given is functional. Put shortly:
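22Rv1 cells, 15,000 per well, exposed to compound at indicated concentrations for 72 hr. Viability read by CellTiter-Glo luminescence; relative growth versus DMSO-treated control. IC50 from nonlinear log(inhibitor) versus response fit.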

The target in series [7] is T1, Protein cereblon/Bromodomain-containing protein 4. Put plainly: Induction of CRBN-mediated BRD4 degradation in human 22RV1 cells in presence of proteasome inhibitor bortezomib by immunoblotting analysis. The class given is cell-based.
The target is the same in series [8]. Put plainly: Induction of CRBN-mediated BRD4 degradation in human 22RV1 cells in presence of neddylation inhibitor MLN4924 by immunoblotting analysis. The class given is cell-based.
For series [9], the target named is Bromodomain-containing protein 4 (Homo sapiens) (UniProt O60885). Put plainly: Induction of BRD4 degradation in CRBN knockdown human 22RV1 cells by immunoblotting analysis. Put shortly:
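22Rv1 cells transfected with CRBN siRNA or negative-control siRNA using RNAiMAX. After 48 h, degrader added for 12 h. Lysates in HEPES/Triton X-100 buffer with protease inhibitor, then SDS-PAGE and immunoblot.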

Series [10] has as its target T1, Protein cereblon/Bromodomain-containing protein 4. Kind of series: Induction of CRBN-mediated BRD4 degradation in human 22RV1 cells in presence of JQ1 by immunoblotting analysis. The class given is cell-based.
For series [11] the target is unchanged. Kind of series: Induction of CRBN-mediated BRD4 degradation in human 22RV1 cells in presence of TD-106 by immunoblotting analysis. The class given is cell-based.
Series [12] deals with Protein cereblon/Bromodomain-containing protein 3 (Homo sapiens) (UniProt Q15059+Q96SW2). Kind of series: Induction of CRBN-mediated BRD3 degradation in human 22RV1 cells up to 1000 nM measured after 24 hrs by immunoblotting analysis. The class given is cell-based. In a few lines:
(§1)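 22Rv1 prostate cancer cells (RPMI-1640, 10% FBS) given a 24 h dose titration. Lysates in HEPES/Triton X-100 buffer with protease inhibitor, then SDS-PAGE, nitrocellulose transfer and immunoblot.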

Series [13] has as its target Protein cereblon/Bromodomain-containing protein 2 (Homo sapiens) (UniProt P25440+Q96SW2). Put plainly: Induction of CRBN-mediated BRD2 degradation in human 22RV1 cells up to 1000 nM measured after 24 hrs by immunoblotting analysis. The class given is cell-based. Put shortly:
as §1

Series [14] has as its target T1, Protein cereblon/Bromodomain-containing protein 4. Kind of series: Induction of Xpress-tagged CRBN (unknown origin)/FALG-tagged BRD4 (unknown origin) protein-protein interaction by immunoblotting analysis. The class given is protein assay. In a few lines:
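Cells co-transfected with Xpress-CRBN and FLAG-BRD4 using X-tremeGENE HP. Lysates incubated with anti-FLAG magnetic beads, 4 °C for 3 h. Beads washed in lysis buffer and 500 mM NaCl wash buffer, eluted in SDS sample buffer, and immunoblotted.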

Series [15] has as its target Protein cereblon/Zinc finger protein Aiolos (Homo sapiens) (UniProt Q96SW2+Q9UKT9). Put plainly: Induction of CRBN ubiquitin ligase-mediated IKZF3 degradation in human U266 cells up to 10 uM measured after 12 hrs by immunoblotting analysis.

T1 sequence (Q96SW2 whole entry, looked up, other chains not shown): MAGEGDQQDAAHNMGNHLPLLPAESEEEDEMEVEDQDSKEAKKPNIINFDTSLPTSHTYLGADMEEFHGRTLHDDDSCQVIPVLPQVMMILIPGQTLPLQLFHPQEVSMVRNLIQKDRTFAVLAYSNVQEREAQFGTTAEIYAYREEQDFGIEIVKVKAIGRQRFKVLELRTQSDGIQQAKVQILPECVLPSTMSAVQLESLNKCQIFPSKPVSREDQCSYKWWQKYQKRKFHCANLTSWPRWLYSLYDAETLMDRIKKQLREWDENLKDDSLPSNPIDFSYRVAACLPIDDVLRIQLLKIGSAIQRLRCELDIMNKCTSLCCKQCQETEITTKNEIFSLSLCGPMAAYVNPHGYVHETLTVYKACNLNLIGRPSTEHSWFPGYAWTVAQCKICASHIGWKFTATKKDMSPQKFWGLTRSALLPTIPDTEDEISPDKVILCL
Sequence of Protein cereblon/Bromodomain-containing protein 3 (Homo sapiens) (Q15059 2-726 limits assumed): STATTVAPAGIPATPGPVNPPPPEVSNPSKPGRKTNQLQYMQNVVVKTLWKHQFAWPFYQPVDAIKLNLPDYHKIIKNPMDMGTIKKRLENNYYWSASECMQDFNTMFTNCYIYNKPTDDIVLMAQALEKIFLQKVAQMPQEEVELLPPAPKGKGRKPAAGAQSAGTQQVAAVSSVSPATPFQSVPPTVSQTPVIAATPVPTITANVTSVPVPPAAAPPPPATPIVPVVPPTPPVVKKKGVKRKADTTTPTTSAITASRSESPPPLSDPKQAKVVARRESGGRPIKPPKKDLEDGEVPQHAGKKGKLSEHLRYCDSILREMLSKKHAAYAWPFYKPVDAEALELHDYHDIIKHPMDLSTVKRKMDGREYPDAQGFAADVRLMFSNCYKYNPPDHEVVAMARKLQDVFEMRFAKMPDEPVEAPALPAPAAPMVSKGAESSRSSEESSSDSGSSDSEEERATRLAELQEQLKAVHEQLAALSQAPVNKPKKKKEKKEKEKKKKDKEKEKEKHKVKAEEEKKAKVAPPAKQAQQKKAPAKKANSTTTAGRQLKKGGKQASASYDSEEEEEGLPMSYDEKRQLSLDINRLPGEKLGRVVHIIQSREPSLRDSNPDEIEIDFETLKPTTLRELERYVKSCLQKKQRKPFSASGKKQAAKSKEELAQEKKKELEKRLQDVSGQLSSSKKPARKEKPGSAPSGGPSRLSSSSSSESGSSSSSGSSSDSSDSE
Sequence of Protein cereblon/Bromodomain-containing protein 3 (Homo sapiens) (Q96SW2 whole entry partner): as the sequence (Q96SW2 whole entry, looked up, other chains not shown) above
Sequence of Protein cereblon/Bromodomain-containing protein 2 (Homo sapiens) (P25440 whole entry, looked up): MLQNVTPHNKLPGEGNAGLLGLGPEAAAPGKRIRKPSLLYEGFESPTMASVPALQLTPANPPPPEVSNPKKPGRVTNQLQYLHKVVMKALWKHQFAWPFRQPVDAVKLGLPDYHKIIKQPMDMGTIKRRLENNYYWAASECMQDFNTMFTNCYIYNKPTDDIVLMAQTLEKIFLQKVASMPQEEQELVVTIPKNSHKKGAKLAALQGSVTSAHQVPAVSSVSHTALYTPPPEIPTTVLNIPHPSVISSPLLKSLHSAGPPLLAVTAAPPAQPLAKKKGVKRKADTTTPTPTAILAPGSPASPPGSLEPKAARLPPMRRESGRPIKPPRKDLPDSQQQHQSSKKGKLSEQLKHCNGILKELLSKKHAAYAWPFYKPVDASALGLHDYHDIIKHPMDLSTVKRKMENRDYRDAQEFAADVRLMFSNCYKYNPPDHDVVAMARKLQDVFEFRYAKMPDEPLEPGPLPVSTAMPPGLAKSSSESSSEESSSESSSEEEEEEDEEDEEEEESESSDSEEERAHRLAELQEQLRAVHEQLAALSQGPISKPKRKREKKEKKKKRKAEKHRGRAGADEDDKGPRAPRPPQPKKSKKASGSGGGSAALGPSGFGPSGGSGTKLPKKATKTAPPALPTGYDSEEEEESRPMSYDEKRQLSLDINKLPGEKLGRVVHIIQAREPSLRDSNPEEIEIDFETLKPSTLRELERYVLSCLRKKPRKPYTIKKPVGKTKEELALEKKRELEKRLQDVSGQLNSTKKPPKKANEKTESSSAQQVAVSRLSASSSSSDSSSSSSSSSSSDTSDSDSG
Sequence of Protein cereblon/Bromodomain-containing protein 2 (Homo sapiens) (Q96SW2 whole entry, looked up): as the sequence (Q96SW2 whole entry, looked up, other chains not shown) above
Sequence of Protein cereblon/Zinc finger protein Aiolos (Homo sapiens) (Q96SW2 whole entry, looked up): as the sequence (Q96SW2 whole entry, looked up, other chains not shown) above
Sequence of Protein cereblon/Zinc finger protein Aiolos (Homo sapiens) (Q9UKT9 whole entry, looked up): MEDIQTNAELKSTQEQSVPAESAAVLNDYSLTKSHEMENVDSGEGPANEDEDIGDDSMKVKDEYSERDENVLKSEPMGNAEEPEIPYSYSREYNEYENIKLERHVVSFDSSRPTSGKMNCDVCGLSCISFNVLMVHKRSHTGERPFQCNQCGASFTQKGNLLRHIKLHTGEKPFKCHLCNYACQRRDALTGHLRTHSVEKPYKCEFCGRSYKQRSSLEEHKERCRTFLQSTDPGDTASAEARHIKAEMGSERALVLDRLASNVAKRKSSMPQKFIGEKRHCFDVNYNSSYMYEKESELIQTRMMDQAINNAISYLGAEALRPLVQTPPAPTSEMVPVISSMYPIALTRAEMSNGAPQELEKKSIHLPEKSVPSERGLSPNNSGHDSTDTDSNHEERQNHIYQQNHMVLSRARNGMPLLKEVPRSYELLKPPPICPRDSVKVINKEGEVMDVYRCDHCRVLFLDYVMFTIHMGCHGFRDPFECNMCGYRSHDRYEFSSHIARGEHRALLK

Take `Cc1sc2c(c1C)C(c1ccc(Cl)cc1)=N[C@@H](CC(=O)Nc1ccc(OCCOCCOCCNc3cccc4nnn(C5CCC(=O)NC5=O)c(=O)c34)cc1)c1nnc(C)n1-2` (some centres not stated): it took 3.3 nM to reach half-maximal degradation in [1] (DC50).

In the case of `Nc1cccc2c1C(=O)N(C1CCC(=O)NC1=O)C2=O` (configuration not stated) [POMALIDOMIDE], the half-maximal cytotoxic concentration (CC50) in series [2] came to 35 nM.

`Nc1cccc2nnn(C3CCC(=O)NC3=O)c(=O)c12` (configuration not stated) came in with a CC50 in [2] of 39 nM. Besides, the TGI entry in series [3] was “Active”. The Activity result in series [4] and in series [5] was “Non-Toxic” each time.

Take `Cc1sc2c(c1C)C(c1ccc(Cl)cc1)=N[C@@H](CC(=O)Nc1cccc(OCCOCCOCCNc3cccc4nnn(C5CCC(=O)NC5=O)c(=O)c34)c1)c1nnc(C)n1-2` (some centres not stated): in series [1], the DC50 came to 0.32 nM. Half-maximal cytotoxicity in [6] (CC50) was put at 20.1 nM. The outcome in series [7], in series [8], in series [9], in [10] and in [11] was inactive. For the same molecule, the result in series [12], in series [13], in series [14] and in [15] was Active.
